{"source": "ChEMBL document CHEMBL2380219", "about": "“Physalin A induces apoptotic cell death and protective autophagy in HT1080 human fibrosarcoma cells” (J Nat Prod, 2013)", "key": {"[1]": {"test_system": "HT-1080", "test": "Induction of apoptosis in human HT1080 cells expressing beclin 1 siRNA assessed as increase in procaspase-8 cleavage at 10 uM after 24 hrs by Western blotting analysis relative to control", "format": "functional, cell-based", "outline": "(§1)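 Beclin 1 or nonspecific siRNA transfected into HT1080 cells (5 × 10^5 seeded a day earlier; transfection mixture for 7 h at 37 °C, then normal medium, 24 h before harvest). Cells then got 10 μM for 24 h. Adherent plus floating cells lysed in Hepes pH 7.4/Triton buffer at 4 °C for 60 min. Equal protein on 12% SDS-PAGE, nitrocellulose, ECL. Bands normalized to β-actin, n = 3.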"}, "[2]": {"test_system": "HT-1080", "test": "Induction of apoptosis in human HT1080 cells expressing beclin 1 siRNA assessed as increase in procaspase-3 cleavage at 10 uM after 24 hrs by Western blotting analysis relative to control", "format": "functional, cell-based", "outline": "as §1"}, "[3]": {"test_system": "HT-1080", "test": "Induction of apoptosis in human HT1080 cells expressing beclin 1 siRNA assessed as increase in FAS protein expression at 10 uM after 24 hrs by Western blotting analysis relative to control", "format": "functional, cell-based", "outline": "as §1"}, "[4]": {"test_system": "HT-1080", "test": "Induction of apoptosis in human HT1080 cells expressing beclin 1 siRNA assessed as increase in apoptotic ratio at 10 uM after 24 hrs by propidium iodide staining-based FACS flow cytometric analysis relative to control", "format": "functional, cell-based", "outline": "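HT1080 cells transfected with beclin 1 or nonspecific siRNA (7 h at 37 °C, then 24 h in growth medium), then exposed to 10 μM for 24 h. Cells fixed in 70% ethanol at 4 °C for 18 h, washed, stained with PI 50 μg/mL plus RNase A 1 mg/mL. Apoptotic (sub-G1) fraction read by flow cytometry.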"}, "[5]": {"test_system": "HT-1080", "test": "Induction of apoptosis in human HT1080 cells assessed as increase in procaspase-8 cleavage at 10 uM pretreated with rapamycin for 1 hr prior to compound addition measured after 24 hrs by Western blotting analysis", "format": "functional, cell-based", "outline": "(§2)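 HT1080 cells pretreated 1 h with 1 mM 3MA or 1 nM rapamycin, then co-incubated with 10 μM for 24 h. Adherent and floating cells lysed in Hepes pH 7.4/Triton buffer. 12% SDS-PAGE, nitrocellulose, antibodies against Fas, FADD, caspase-8, caspase-3, PARP and ICAD, ECL detection. Densities normalized to β-actin; n = 3.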"}, "[6]": {"test_system": "HT-1080", "test": "Induction of apoptosis in human HT1080 cells assessed as increase in procaspase-3 cleavage at 10 uM pretreated with rapamycin for 1 hr prior to compound addition measured after 24 hrs by Western blotting analysis", "format": "functional, cell-based", "outline": "as §2"}, "[7]": {"test_system": "HT-1080", "test": "Induction of apoptosis in human HT1080 cells assessed as increase in procaspase-3 cleavage at 10 uM pretreated with 3MA for 1 hr prior to compound addition measured after 24 hrs by Western blotting analysis", "format": "functional, cell-based", "outline": "as §2"}, "[8]": {"test_system": "HT-1080", "test": "Induction of apoptosis in human HT1080 cells assessed as upregulation of FADD protein expression at 10 uM pretreated with 3MA for 1 hr prior to compound addition measured after 24 hrs by Western blotting analysis", "format": "functional, cell-based", "outline": "as §2"}, "[9]": {"test_system": "HT-1080", "test": "Induction of autophagy in human HT1080 cells assessed as conversion from LC31to LC32 at 10 uM pretreated with 3MA for 1 hr prior to compound addition measured after 24 hrs by Western blotting analysis", "format": "functional, cell-based", "outline": "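HT1080 cells pretreated 1 h with 1 mM 3MA or 1 nM rapamycin, then 10 μM added for 24 h. Adherent and floating cells lysed in Hepes pH 7.4/Triton buffer. Equal protein on 12% SDS-PAGE and nitrocellulose, probed for beclin 1 and LC3, ECL detection. Normalized to β-actin, n = 3.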"}, "[10]": {"test_system": "HT-1080", "test": "Induction of apoptosis in human HT1080 cells assessed as increase in apoptotic ratio at 10 uM pretreated with rapamycin for 1 hr prior to compound addition measured after 24 hrs by propidium iodide staining-based FACS flow cytometric analysis", "format": "functional, cell-based"}, "[11]": {"test_system": "HT-1080", "test": "Induction of autophagy in human HT1080 cells assessed as increase in autophagy ratio at 10 uM pretreated with 3MA for 1 hr prior to compound addition measured after 24 hrs by MDC staining-based FACS flow cytometric analysis", "format": "functional, cell-based", "outline": "(§3)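 HT1080 cells seeded at 3 × 10^5 per flask and grown 24 h. Pretreated 1 h with 1 mM 3MA or 1 nM rapamycin, then 10 μM for 24 h. Collected cells stained with 0.05 mM MDC at 37 °C for 1 h. MDC-positive ratio measured by flow cytometry, n = 3, mean ± SD.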"}, "[12]": {"test_system": "HT-1080", "test": "Induction of autophagy in human HT1080 cells assessed as autophagic vacuole formation at 10 uM pretreated with rapamycin for 1 hr prior to compound addition measured after 24 hrs by MDC staining-based FACS flow cytometric analysis", "format": "functional, cell-based", "outline": "as §3"}, "[13]": {"test_system": "HT-1080", "test": "Induction of autophagy in human HT1080 cells assessed as autophagic vacuole formation at 10 uM pretreated with 3MA for 1 hr prior to compound addition measured after 24 hrs by MDC staining-based FACS flow cytometric analysis", "format": "functional, cell-based", "outline": "as §3"}, "[14]": {"test_system": "HT-1080", "test": "Induction of apoptosis in human HT1080 cells assessed as change in BAX expression at 10 uM after 6 to 24 hrs by Western blotting analysis", "format": "functional, cell-based", "outline": "(§4)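 HT1080 cells treated with 10 μM for 6, 12, 18 and 24 h. Adherent and floating cells lysed 60 min at 4 °C in Hepes pH 7.4/1% Triton X-100 buffer with phosphatase and protease inhibitors. Equal protein run on 12% SDS-PAGE, transferred to nitrocellulose, probed with specific antibodies, HRP/ECL detection. Band density normalized to β-actin; n = 3.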"}, "[15]": {"test_system": "HT-1080", "test": "Induction of apoptosis in human HT1080 cells assessed as change in cytosolic BID expression at 10 uM after 6 to 24 hrs by Western blotting analysis", "format": "functional, cell-based", "outline": "as §4"}, "[16]": {"test_system": "HT-1080", "test": "Induction of apoptosis in human HT1080 cells assessed as increase in FAS protein expression at 10 uM after 6 to 24 hrs by Western blotting analysis", "format": "functional, cell-based", "outline": "as §4"}, "[17]": {"test_system": "PBMC", "test": "Cytotoxicity against human PBMC at 10 to 20 uM after 24 to 48 hrs by MTT assay", "format": "cell-based", "outline": "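PBMC from fresh blood of three healthy male donors. Blood diluted 1:3 in PBS, layered on Ficoll-Hypaque (1.077 g/mL), spun 900g 30 min. Band washed 400g 10 min, cells resuspended in complete RPMI-1640 in 96-well plates. Treated with 0, 10, 20, 40 or 80 μM for 24 and 48 h, then MTT. Means ± SD of three independent experiments.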"}, "[18]": {"test_system": "HCT-116", "test": "Cytotoxicity against human HCT116 cells assessed as growth inhibition after 24 hrs by MTT assay", "format": "functional, cell-based", "outline": "(§5)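 Seeded 0.8 × 10^4 cells/well, cultured 24 h, then exposed to 0, 10, 20, 40 or 80 μM for 24 h (DMSO <0.05%) in RPMI 1640 or MEM with 10% FBS. Adherent lines rinsed with PBS, given MTT 2 h at 37 °C. Suspension lines (U937, HL60) given MTT 2 h, then centrifuged. Formazan dissolved in DMSO, A492 read. Inhibition % = (control − sample)/(control − blank) × 100.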"}, "[19]": {"test_system": "A549", "test": "Cytotoxicity against human A549 cells assessed as growth inhibition after 24 hrs by MTT assay", "format": "functional, cell-based", "outline": "as §5"}, "[20]": {"test_system": "HeLa", "test": "Cytotoxicity against human HeLa cells assessed as growth inhibition after 24 hrs by MTT assay", "format": "functional, cell-based", "outline": "as §5"}}, "note": "Calls of active or inactive are those of the source. The calls are words filed in the database; no cut-off is given here."}
{"smiles": "C=C1C(=O)O[C@@H]2C[C@@]1(C)[C@@H]1C(=O)[C@]3(O)O[C@]14[C@@]2(C)OC(=O)[C@@]4(O)CC[C@H]1[C@H]3[C@H](O)C=C2CC=CC(=O)[C@@]21C", "note": "[PHYSALIN A]", "values": [{"measurement": "Activity", "setting": "[1]", "result": "Active"}, {"measurement": "Activity", "setting": "[2]", "result": "Active"}, {"measurement": "Activity", "setting": "[3]", "result": "Active"}, {"measurement": "Activity", "setting": "[4]", "result": "Active"}, {"measurement": "Activity", "setting": "[5]", "result": "inactive"}, {"measurement": "Activity", "setting": "[6]", "result": "inactive"}, {"measurement": "Activity", "setting": "[7]", "result": "Active"}, {"measurement": "Activity", "setting": "[8]", "result": "Active"}, {"measurement": "Activity", "setting": "[9]", "result": "inactive"}, {"measurement": "Activity", "setting": "[10]", "result": "inactive"}, {"measurement": "Activity", "setting": "[11]", "result": "inactive"}, {"measurement": "Activity", "setting": "[12]", "result": "Active"}, {"measurement": "Activity", "setting": "[13]", "result": "inactive"}, {"measurement": "Activity", "setting": "[14]", "result": "inactive"}, {"measurement": "Activity", "setting": "[15]", "result": "inactive"}, {"measurement": "Activity", "setting": "[16]", "result": "Active"}, {"measurement": "Activity", "setting": "[17]", "result": "Non-toxic"}, {"measurement": "growth inhibition (GI)", "setting": "[18]", "result": "Dose-dependent effect"}, {"measurement": "growth inhibition (GI)", "setting": "[19]", "result": "Dose-dependent effect"}, {"measurement": "growth inhibition (GI)", "setting": "[20]", "result": "Dose-dependent effect"}]}
